# Measured values taken from ChEMBL document CHEMBL1145062, “Conformationally defined retinoic acid analogues. 5. Large-scale synthesis and mammary cancer chemopreventive activity for (2E,4E,6Z,8E)-8-(3',4'-dihydro-1'(2'H)-naphthalen-1'-ylidene)-3,7-dimethyl-2,4,6-octatrienoic acid (9cUAB30)” (2003).
# Columns and labels:
# Rattus norvegicus [1] = assay: Anti cancer activity of compound was measured by weight of uterus in gram per 100 g body weight of rat in 200 mg/kg diet after MNU intravenous injection; type: functional
# Summary of the method: (§1)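 Female rats housed five per cage on 4% Teklad rodent diet; single intravenous MNU via jugular vein at 50 days of age. Retinoid mixed into diet (Patterson–Kelly liquid–solid blender; stability checked by HPLC) and fed continuously from 53 days of age; n = 20 per group; diet-only MNU control group. Weighed weekly; body weight and liver, uterus, ovary weights (g per 100 g body weight) taken at study end.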
# Rattus norvegicus [2] = assay: Anti cancer activity of compound was measured by weight of liver in gram per 100 g body weight of rat in 100 mg/kg diet after MNU intravenous injection; type: functional; summary of the method: as §1
# Rattus norvegicus [3] = assay: Anti cancer activity of compound was measured by final body weight(g) of rat in 200 mg/kg diet after MNU intravenous injection; type: functional; summary of the method: as §1
# Rattus norvegicus [4] = assay: Anti cancer activity of compound was measured by final body weight(g) of rat in 100 mg/kg diet after MNU intravenous injection; type: functional; summary of the method: as §1
# Rattus norvegicus [5] = assay: Anti cancer activity of compound was measured by weight of ovaries in gram per 100 g body weight of rat in 100 mg/kg diet after MNU intravenous injection; type: functional, Female gonad; summary of the method: as §1
# Rattus norvegicus [6] = assay: Anti cancer activity of compound was measured by weight of ovaries in gram per 100 g body weight of rat in 200 mg/kg diet after MNU intravenous injection; type: functional, Female gonad; summary of the method: as §1
# Rattus norvegicus [7] = assay: Anti cancer activity of compound was measured by weight of liver in gram per 100 g body weight of rat in 200 mg/kg diet after MNU intravenous injection; type: functional; summary of the method: as §1
# Rattus norvegicus [8] = assay: Anti cancer activity of compound was measured by weight of uterus in gram per 100 g body weight of rat in 100 mg/kg diet after MNU intravenous injection; type: functional; summary of the method: as §1
smiles,measurement,setting,value
CC(=C\C=C\C(C)=C\C(=O)O)/C=C1\CCCc2ccccc21,Organ weight,Rattus norvegicus [1],0.21 g
same,Organ weight,Rattus norvegicus [2],2.96 g
same,Body weight,Rattus norvegicus [3],272 g
same,Body weight,Rattus norvegicus [4],271 g
same,Organ weight,Rattus norvegicus [5],0.046 g
same,Organ weight,Rattus norvegicus [6],0.052 g
same,Organ weight,Rattus norvegicus [7],3.11 g
same,Organ weight,Rattus norvegicus [8],0.16 g
